# Measured values: ChEMBL document CHEMBL4038313, “Expanding the Antiviral Spectrum of 3-Fluoro-2-(phosphonomethoxy)propyl Acyclic Nucleoside Phosphonates: Diamyl Aspartate Amidate Prodrugs” (J Med Chem, 2017)
# How the values were obtained:
# [1] = test system: Human immunodeficiency virus 1; experiment: Antiviral activity against CCR5 tropic HIV1 BaL infected in human TZM-bl cells assessed as inhibition of virus-induced cytopathic effect preincubated with cells for 30 mins followed by viral infection measured after 48 hrs in presence of p-24 HIV-1 Ag by luciferase reporter gene assay; type: functional, cell-based; details: Human immunodeficiency virus 1, BaL
# How it was run: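 TZM-bl cells, 1 × 10^4 per well in DMEM with 10% FBS and 10 mM […], incubated 30 min at 37 °C with compound. Then HIV-1 NL4.3 (X4) or BaL (R5) added at 100 pg p24 Ag per well. After 48 h, cells lysed with luciferase substrate. Tat-induced luminescence read after 10 min dark incubation as a measure of replication.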
# [2] = Cytotoxicity against human TZM-bl cells assessed as cell viability by tetrazolium dye assay; type: cell-based
# [3] = test system: Human immunodeficiency virus 1; experiment: Antiviral activity against CXCR4-tropic HIV-1 NL4-3 infected in human PHA-stimulated PBMC assessed as inhibition of viral replication by measuring reduction in p24 antigen production preincubated with cells for 30 mins followed by viral infection measured on day 10 post infection in presence of IL-2 by ELISA; type: functional; details: Human immunodeficiency virus 1, NL4-3
# How it was run: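 PBMCs stimulated with 2 μg/mL PHA for 3 days at 37 °C, then 5 × 10^5 cells/ml preincubated 30 min at 37 °C with serial compound dilutions plus 2 ng/mL IL-2. Infected with 1500 pg/well HIV-1 BaL or 500 pg/well other isolates. IL-2 re-added on days 3 and 6. Supernatant p24 Ag measured by ELISA at day 10. EC50 is 50% inhibition of replication.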
# [4] = Cytotoxicity against human PHA-stimulated PBMC assessed as cell viability by tetrazolium dye assay; type: cell-based
# [5] = Selectivity index, ratio of CC50 for human TZM-bl cells to EC50 for CCR5 tropic HIV1 BaL infected in human TZM-bl cells; type: toxicity, cell-based; details: read-out: Ratio CC50/EC50
# [6] = Selectivity index, ratio of CC50 for human PHA-stimulated PBMC to IC50 for CXCR4-tropic HIV-1 NL4-3 infected in human PHA-stimulated PBMC
# [7] = test system: Human immunodeficiency virus 1; experiment: Antiviral activity against tenofovir-resistant CXCR4-tropic HIV-1 NL4-3 harboring reverse transcriptase K65R mutant infected in human MT4 cells assessed as inhibition of viral replication inhibition of virus-induced cytopathic effect after 6 days by XTT dye based assay; type: functional, cell-based; details: Human immunodeficiency virus 1, NL4-3, MT4, 144 h
# How it was run: (§1)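 MT-4 cells, 1 × 10^4 per well, given compound dilutions and wild-type NL4-3 or K65R NL4-3. Virus titred to give 85–95% cell killing at day 6. Incubated 6 days at 37 °C, 5% CO2. Viability read by XTT at 450/650 nm. EC50 from CPE reduction and toxicity from uninfected drug wells, by four-parameter fit. Fold change is K65R EC50 over wild-type EC50.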
# [8] = test system: Human immunodeficiency virus 1; experiment: Selectivity ratio of EC50 for tenofovir-resistant CXCR4-tropic HIV-1 NL4-3 harboring reverse transcriptase K65R mutant infected in human MT4 cells to EC50 for CXCR4-tropic HIV-1 NL4-3 infected in human MT4 cells; type: functional; how it was run: as §1
# [9] = Cytotoxicity against human HepG2.2.15 cells assessed as cell viability by tetrazolium dye uptake assay; type: cell-based, HepG2 2.2.15
# How it was run: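 HepG2.2.15 cells (two integrated copies of HBV ayw1 genome) were seeded at 1.5 × 10^4 cells/well in DMEM with 2% FBS, 380 μg/mL G418, glutamine, antibiotics and nonessential amino acids. After 16−24 h, medium with various compound concentrations was added in triplicate and renewed on day 3. After 6 days of treatment, viability was read by MTS uptake and CC50 was calculated.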
# [10] = test system: Human betaherpesvirus 5; experiment: Antiviral activity against Human cytomegalovirus AD169 infected in HEL cells assessed as inhibition of virus-induced cytopathic effect; type: functional, cell-based; details: Human betaherpesvirus 5, AD169, HEL
# How it was run: (§2)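 HEL fibroblast monolayers inoculated with 100 CCID50 HCMV (AD-169, Davis) or 20 PFU VZV (TK+ Oka, TK− 07-1). Adsorbed 1–2 h, inoculum removed, then incubated with compound dilutions. HCMV cytopathicity or VZV plaques scored once untreated infected controls reached completion. EC50 is 50% reduction. SI is CC50/EC50, and the potency ratio is the ratio of EC50s.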
# [11] = test system: Human betaherpesvirus 5; experiment: Antiviral activity against HCMV Davis strain infected in HEL cells assessed as inhibition of virus-induced cytopathic effect; type: functional, cell-based; details: Human betaherpesvirus 5, Davis; how it was run: as §2
# [12] = test system: Human alphaherpesvirus 3; experiment: Antiviral activity against thymidine kinase deficient Varicella-Zoster virus 07-1 infected in HEL cells assessed as inhibition of plaque formation; type: functional, cell-based; details: Human alphaherpesvirus 3, 07-1, HEL; how it was run: as §2
# [13] = Cytotoxic activity against HEL cells assessed as alteration of cell morphology after 3 days by microscopic method; type: cell-based; details: human
# How it was run: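 HEL cells with compound; MCC is the lowest concentration giving microscopically detectable alteration of cell morphology.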
# [14] = Stability of the compound in phosphate buffer of pH 8 at 1 mg after 1 hr by 31P NMR spectroscopy; type: physicochemical; details: pH 8, 1 h
# How it was run: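 1 mg compound in 0.2 mL acetone-d6 plus 0.3 mL pH 8 buffer (0.1 M Na2HPO4 adjusted with 0.1 M HCl). In situ 31P NMR (202 MHz) at 37 °C, spectra every 30 min over 14 h.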
# [15] = Half life in human liver microsomes at 0.1 uM in presence of NADPH by HPLC-MS/MS method; type: ADME, microsome
# How it was run: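 Pooled human liver microsomes preincubated 10 min at 37 °C with an NADPH-regenerating system (1 mM NADP, 5 mM G6P, G6PDH) in pH 7.4 phosphate with 3 mM MgCl2 and 1 mM EDTA. Compound added at final 0.1 μM and sampled at 0–60 min into acetonitrile/methanol. Analysed by HPLC-MS/MS, mean of two experiments.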
# [16] = Selectivity index, ratio of CC50 for HEL cells to EC50 for thymidine kinase expressing Varicella-Zoster virus Oka; type: toxicity; details: human, read-out: Ratio CC50/EC50; how it was run: as §2
# [17] = Selectivity index, ratio of CC50 for HEL cells to EC50 for thymidine kinase deficient Varicella-Zoster virus 07-1; type: toxicity; details: human, read-out: Ratio CC50/EC50; how it was run: as §2
# [18] = test system: Human immunodeficiency virus 1; experiment: Antiviral activity against CXCR4-tropic HIV-1 NL4-3 infected in human MT4 cells assessed as inhibition of virus-induced cytopathic effect after 6 days by XTT dye based assay; type: functional, cell-based; details: Human immunodeficiency virus 1, NL4-3, MT4, 144 h; how it was run: as §1
# [19] = Selectivity index, ratio of CC50 for HepG2.2.15 cells to EC50 for HBV ayw1 infected in human HepG2(2.2.15) cells assessed as reduction in viral replication by measuring intracellular viral DNA copy
# How it was run: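 Run as the HepG2.2.15 6-day assay (triplicate compound, medium with compound renewed at day 3). At the end, total intracellular DNA was isolated from the cells and HBV DNA copy number measured by TaqMan qPCR. EC50/EC90 derived; SI is CC50/EC50.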
# [20] = test system: Human immunodeficiency virus 1; experiment: Potency index, ratio of (S)-9-[3-Fluoro-2-(phosphonomethoxy)propyl]adenine EC50 to compound EC50 for CCR5 tropic HIV1 BaL infected in human TZM-bl cells; type: functional
# [21] = test system: Human alphaherpesvirus 3; experiment: Potency index, ratio of (S)-9-[3-Fluoro-2-(phosphonomethoxy)propyl]adenine EC50 to compound EC50 for thymidine kinase expressing Varicella-Zoster virus Oka; type: functional, strain Oka vaccine; how it was run: as §2
# [22] = test system: Human alphaherpesvirus 3; experiment: Potency index, ratio of (S)-9-[3-Fluoro-2-(phosphonomethoxy)propyl]adenine EC50 to compound EC50 for thymidine kinase deficient Varicella-Zoster virus 07-1; type: functional; how it was run: as §2
smiles,measurement,setting,value
CCCCCOC(=O)C[C@H](NP(=O)(CO[C@H](CF)Cn1cnc2c(N)ncnc21)Oc1ccccc1)C(=O)OCCCCC (some centres not stated),EC50,[1],4 nM
same,CC50,[2],33.2 µM
same,IC50,[3],3 nM
same,CC50,[4],2480 nM
same,selectivity ratio,[5],7910
same,Ratio CC50/IC50,[6],>827
same,EC50,[7],170 nM
same,Ratio EC50,[8],5.7
same,CC50,[9],20.3 to 22.6 µM
same,EC50,[10],3.97 µM
same,EC50,[11],6.28 µM
same,EC50,[12],57 nM
same,MCC at 72 h,[13],31.4 µM
same,Stability,[14],Stable
same,half-life at 0.1 µM,[15],2 min
same,selectivity ratio,[16],39
same,selectivity ratio,[17],34
same,EC50,[18],30 nM
same,Ratio CC50/EC50,[19],1017
same,Ratio EC50,[20],1500
same,Ratio EC50,[21],2000
same,Ratio EC50,[22],2000
